pIC50: −log10 of the molar value.
Biological target: T1, Renin (Homo sapiens, UniProt P00797)
T1 sequence (P00797 whole entry): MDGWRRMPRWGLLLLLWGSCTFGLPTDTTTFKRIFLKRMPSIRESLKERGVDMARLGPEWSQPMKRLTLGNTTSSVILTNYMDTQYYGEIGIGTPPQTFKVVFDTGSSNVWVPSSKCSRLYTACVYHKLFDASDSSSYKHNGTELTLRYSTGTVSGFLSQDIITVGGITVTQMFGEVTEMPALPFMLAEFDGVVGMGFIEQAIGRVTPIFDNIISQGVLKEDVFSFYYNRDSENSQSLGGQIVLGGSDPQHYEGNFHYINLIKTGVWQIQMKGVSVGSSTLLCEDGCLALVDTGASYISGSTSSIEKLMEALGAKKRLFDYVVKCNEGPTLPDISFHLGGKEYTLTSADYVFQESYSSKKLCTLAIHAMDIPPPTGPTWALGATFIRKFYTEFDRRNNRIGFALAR
Test: Compound was evaluated for the inhibition of human plasma renin at pH 7.4
Assay type: cell-free
Summary of the method: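 Human plasma renin activity measured by radioimmunoassay of generated angiotensin I, run in phosphate buffer at pH 7.4 and 37 °C. IC50 is the mean of three determinations.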

| pIC50 | Compound |
| --- | --- |
| < 4.70 | CCCCNC(=O)[C@@H](C[C@H](O)[C@H](CC1CCCCC1)NC(=O)[C@H](CCCC)N1Cc2ccccc2C[C@H](N2C(=O)c3ccccc3C2=O)C1=O)C(C)C |
| 5.76 | CCCCNC(=O)[C@@H](C[C@H](O)[C@H](CC1CCCCC1)NC(=O)[C@H](CCCC)N1Cc2ccccc2C[C@H](NC(=O)OC(C)(C)C)C1=O)C(C)C |
| 5.69 | CCCCNC(=O)[C@@H](C[C@H](O)[C@H](CC1CCCCC1)NC(=O)[C@H](CCCC)N1Cc2ccccc2C[C@H](N)C1=O)C(C)C |
| 7.06 | CCCCNC(=O)[C@@H](C[C@H](O)[C@H](CC1CCCCC1)NC(=O)[C@H](CCCC)NC(=O)C(Cc1ccccc1)N1C(=O)c2ccccc2C1=O)C(C)C (stereo not given in full) |
| 6.68 | CCCCNC(=O)[C@@H](C[C@H](O)[C@H](CC1CCCCC1)NC(=O)[C@H](CCCC)N1Cc2ccccc2C[C@H](NC(C)=O)C1=O)C(C)C |

Further lines, the compound ahead of its results:

| Compound | pIC50 |
| --- | --- |
| CCCCNC(=O)[C@@H](C[C@H](O)[C@H](CC1CCCCC1)NC(=O)[C@H](CCCC)NC(=O)C(Cc1ccccc1)NC(C)=O)C(C)C (stereo not given in full) | 9.08 |
| CCCCNC(=O)[C@@H](C[C@H](O)[C@H](CC1CCCCC1)NC(=O)[C@H](CCCC)NC(=O)C(Cc1ccccc1)NC(=O)OC(C)(C)C)C(C)C (stereo not given in full) | 8.68 |
| CCCCNC(=O)[C@@H](C[C@H](O)[C@H](CC1CCCCC1)NC(=O)[C@H](CCCC)N1CC[C@@H](c2ccccc2)[C@H](NC(=O)OC(C)(C)C)C1=O)C(C)C | 5.23 |
| CCCCNC(=O)[C@@H](C[C@H](O)[C@H](CC1CCCCC1)NC(=O)[C@H](CCCC)N1CC[C@H](c2ccccc2)[C@H](NC(=O)OC(C)(C)C)C1=O)C(C)C | 6.87 |
| CCCCNC(=O)[C@@H](C[C@H](O)[C@H](CC1CCCCC1)NC(=O)[C@H](CCCC)N1CC[C@H](c2ccccc2)[C@H](NC(C)=O)C1=O)C(C)C | 7.68 |

From ChEMBL document CHEMBL1125389, “Synthesis and use of 3-amino-4-phenyl-2-piperidones and 4-amino-2-benzazepin-3-ones as conformationally restricted phenylalanine isosteres in renin inhibitors” (J Med Chem, 1992)
